According to ChEMBL document CHEMBL4513216, “Probing the Open Global Health Chemical Diversity Library for Multistage-Active Starting Points for Next-Generation Antimalarials” (ACS Infect Dis, 2020):

Experiment: Toxicity liver stage against HepG2, at 10uM
Assay type: cell-based
Design: test concentration 10 uM, cell line HepG2-A16-CD81EGFP
Conditions: human, HepG2-A16-CD81EGFP cells; read-out: INHIBITION
Procedure, shortened: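 Uninfected HepG2-A16-CD81EGFP cells, 3 × 10^3 per well, 1536-well, plated on prespotted compound at 10 μM final, parasite-free screening media added to match infected plates; puromycin 10 μM positive, DMSO 0.5% negative; run in parallel with 48 h PbLuc assay at 37 °C, 5% CO2; viability by CellTiter-Glo luminescence, normalized to controls.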

Structure (SMILES)	cytotoxicity at 10 µM
CCCc1cc(=O)[nH]c(-n2nc(-c3cccs3)cc2N)n1	11.2%
c1cc(-c2ccc3c(c2)C2(CCNCC2)CC3)ccn1	56.9%
O=C(NCC1CC1)C12CC(CN1Cc1nccs1)C2	-4.6%
O=C([C@H]1C[C@H]2OCC[C@H]2N(CC2CC2)C1)N1CCCC1	-0.542%
O=C(Nc1ccccc1F)c1nn(C2CCS(=O)(=O)C2)c2c1CCCC2 (stereo not given)	6.17%
O=C(NCCCN1CCCCC1)c1ccc(-n2ccc3ccccc32)s1	-6.19%
CC(C(=O)NC1CCN(C)CC1)n1nc(C(F)(F)F)c(Cl)c1C1CC1 (stereo not given)	-8.17%
Cc1cc2c(cc1Cl)C=CC1(CCN(CC(=O)N3CCCC3)CC1)O2	-8.05%
CCOc1ccc(CN2CCCC(c3cc4ncccc4[nH]3)C2)cc1 (stereo not given)	1.18%
Fc1ccc(CN2CCCC(c3cc4ncccc4[nH]3)C2)cc1 (stereo not given)	-1.87%
Cc1cc2c(=O)n3c(nc2s1)CCN(C(=O)c1sc(C)nc1C)CC3	-0.579%
CN1CCC(c2cccc(Cc3ccc(C(F)(F)F)cc3)n2)CC1	3%
CN(C(=O)Nc1ccncc1)C1CCN(c2ccc(Cl)cc2)CC1	1.44%
O=C(CCn1cncn1)NCC1CCS(=O)(=O)C1 (stereo not given)	-48.3%
O=C(Nc1cncc(Br)c1O)c1ccon1	15.4%
CCc1nnc(CNc2ccc(CC(=O)N3CCSCC3)cc2)o1	7.37%
CC(OCC1CC1)C(=O)Nc1cccc(C(=O)Nc2ccncc2)c1 (stereo not given)	7.12%
COc1ccc2c(c1)OCC(CNC1CCc3nc(C)nn3C1)=C2 (stereo not given)	1.84%
CC(C)(C)n1ncc(NCC(O)c2ccc(F)c(F)c2)c(Cl)c1=O (stereo not given)	54.1%
COc1ccc(C)cc1CN1CCn2cccc2C1C (stereo not given)	18.3%
COc1ccsc1C(=O)NC1CCN(c2cccc(F)c2)CC1	18.3%
CC(C)CCN(C(=O)Nc1cccc(C(=O)N(C)C)c1)C1CC1	-14.2%

Structure (SMILES)	cytotoxicity at 10 µM
CN(CCOc1ccccc1)C(=O)Nc1cccn(C)c1=O	-11.3%
COCC(=O)NC(C)c1sc(-c2ccccc2F)nc1C (stereo not given)	5.41%
CC(C)c1ccc(/C=C/CC(=O)NC2CCN(C(N)=O)CC2)cc1	7.1%
N#Cc1c(Cl)nsc1NCc1ccnc(OCC(F)(F)F)c1	12.5%
CC(Cn1ccnc1)NC(=O)N(C)Cc1ccco1 (stereo not given)	-0.687%
Cc1cc(CN(C)CCN(C)c2ccccc2)no1	-4.65%
CCSCCC(C)N(C)C(=O)c1ccc(C)o1 (stereo not given)	-3.75%
CCNc1ccnc(CN2CCCC2C(=O)Nc2nccs2)c1 (stereo not given)	4.32%
CCCC1CCCN(C(=O)Nc2cccnc2OC)CC1 (stereo not given)	4.52%
Cc1cnn(CCNCc2ccc(OCc3cscn3)cc2)c1	-5.48%
Cc1cccc2c1OCCCC2NCc1nnc2n1CCCCC2 (stereo not given)	-0.699%
Cc1nn(C)c(N(C)C)c1CNCC(O)COc1cccc(F)c1 (stereo not given)	6.2%
COc1ccc(-c2nnc(SC(C)C(=O)NC(C)(C)C)[nH]2)c(OC)c1 (stereo not given)	66.5%
CC(Cn1cccn1)NCc1nc(-c2cccnc2)no1 (stereo not given)	-0.813%
CCOCc1ccccc1NC(=O)NCC(C)(O)c1cc(C)oc1C (stereo not given)	-1.48%
CCNC(=O)CN(CC)C(=O)Cc1csc(C(C)C)n1	1.29%
COc1cccc(CNc2cc(C)nc(-c3ccncc3)n2)c1OC	46.5%
O=S(=O)(N1CCCC1)N1CCc2sccc2C1	1.7%
CN(Cc1cccnc1)C(CO)c1cccc(Br)c1 (stereo not given)	-5.37%
CC(Nc1ccc(F)cc1)c1nnnn1-c1ccccc1 (stereo not given)	1.81%
CC(SCC(=O)N(C)CC(=O)NC1CC1)c1ccccc1F (stereo not given)	-2.49%
NCc1ccnc(Oc2ccc(F)cc2)c1	12.4%

Structure (SMILES)	cytotoxicity at 10 µM
CN(Cc1c(F)cccc1Cl)C(=O)CN(C)C1CCc2ccccc21 (stereo not given)	11.3%
CCN(c1ccc(C(=O)NCc2cc[nH]n2)cc1)C(C)C	11.9%
COCCCN1CCCN(C(C)C(=O)Nc2cccc(I)c2)CC1 (stereo not given)	-8.34%
CCc1nc(CN2CCCN(c3ncnc4ccccc34)CC2)no1	43.6%
CC(NC(=O)c1cc(-c2cccc(Cl)c2)no1)C(=O)N1CCCC1 (stereo not given)	3.59%
CS(=O)(=O)N1C[C@H]2CN(CC3CC3)C(=O)[C@H]2C1	6.53%
O=C1CO[C@@H]2CN(S(=O)(=O)c3ccc(F)cc3)C[C@H]2N1	4.59%
CC(C)N1CCCN(c2nc(-c3cccnc3)nc3c2cnn3C)CC1	28.2%
Cc1nonc1-c1nc(C(C)C)nn1-c1ccc2c(c1)OCO2	-6.9%
CN(Cc1ccc(-n2cccn2)cc1)c1cc(N)nc(N)n1	86.7%
CCc1nc(C)cc(N2CCCC(C(=O)c3ccc(OC)cc3C)C2)n1 (stereo not given)	9.99%
CCN(CC)C(=O)[C@@H]1C[C@@H](n2cc(-c3ccccn3)nn2)CN1	9.63%
Cc1ccc2cc(C3(O)CCN(C(=O)CSC(C)C)CC3)ccc2n1	22%
CC(C)c1nc(CN2CCc3onc(-c4cccc(F)c4)c3C2)no1	5.56%
CCN1CCCC1CN(Cc1ccon1)CC1CCN(CCOC)CC1 (stereo not given)	-0.525%
c1ccc(C2CCCN(c3ncnc4c3CCNC4)CC2)cc1 (stereo not given)	58.5%
Cc1noc(-c2ccnc(Oc3cccc(CN4CCCC4)c3F)c2)n1	-7.07%
Cc1cc2c(N3CCCC(OCc4cccnc4)C3)ncnc2s1 (stereo not given)	39%
O=C(NC1CCCCC1)N1CCC(n2cc(-c3ccccn3)nn2)CC1	4.49%
CC(C)CCC1=NC2(CCN(C(=O)CN3CCCC3=O)CC2)C(=O)N1	-3.07%
Cc1nc(C)c(-c2ccn(CC(=O)Nc3cnn(C)n3)n2)s1	74%
COc1cc(N2CCCC(CO)(Cc3ccccc3F)C2)ncn1 (stereo not given)	45.7%

Structure (SMILES)	cytotoxicity at 10 µM
O=C(c1coc(COc2cccc3cnccc23)n1)N1CCCCCC1	-128%
CCCc1nc(C)c(CNc2nc(C)nc3onc(C)c23)s1	1.6%
CCCN(Cc1nc2ccccc2[nH]1)Cc1ccccc1OC	-39.6%
CC1(C)CNC(=O)c2nc(CCCN3CCCC3)[nH]c2C1	-12.4%
CCCn1ncc(CN2CCCC(C(=O)c3ccc(SC)cc3)C2)c1C (stereo not given)	-3.25%
Cc1csc2ncnc(N3CCC(Cn4cc(C(C)(C)O)nn4)CC3)c12	49.2%
CCSc1ncc(CN2CCC(O)(CN3CCOCC3)C(C)(C)C2)cn1 (stereo not given)	7.49%
OCC1(CCOc2ccccc2)CCCN(c2ccc(Cl)cn2)C1 (stereo not given)	7.52%
COC(=O)N1CCCCC1C(=O)N1CCN(c2cccnc2)CC1 (stereo not given)	-10.6%
CN(C)C(=O)c1ccc(C2CCCN2C(=O)c2cccc3c2OCC3)s1 (stereo not given)	4.1%
COc1cccc(CCC2CCCN(C(=O)c3n[nH]c4c3CCC4)C2)c1 (stereo not given)	4.48%
COc1ccccc1CN(C)c1nccc(-c2cn(C)nc2C)n1	53.8%
CSCC(=O)N1CCCN(c2ccccc2C)CC1	8.14%
Cc1ncc(C)c(N2CCCC(CO)(Cc3cccc(Cl)c3)C2)n1 (stereo not given)	59.4%
Cc1nc(N2CC[C@@H](NC(=O)c3cnccn3)[C@H](O)C2)c2ccsc2n1	38.6%
CCCOc1ccc(CNc2cncc(-n3cccn3)n2)cc1	11.7%
CCCc1ccc(S(=O)(=O)Nc2ccc(=O)n(C)c2)cc1	43.5%
CC(C)OCc1cccc(CNc2cnn(C)c(=O)c2Cl)c1	29.5%
c1nc(N2CCCC(Cn3cncn3)C2)c2sccc2n1 (stereo not given)	6.74%
CC1CN(CC2CCCC2)CCN1c1ccc2nncn2n1 (stereo not given)	6.36%
c1ccc2sc(CN3CCOC(Cn4cncn4)C3)nc2c1 (stereo not given)	-0.489%
O=C(O)CCC(=O)N1CCN(CC2CC2)c2ncccc2C1	-101%

Structure (SMILES)	cytotoxicity at 10 µM
CNC(=O)[C@@H]1C[C@H]2CN(Cc3c(C)noc3C)C[C@H]2N1C(C)C	-107%
CN(C)CCOCC1CN(Cc2cccc(F)c2)Cc2nccn2C1 (stereo not given)	-131%
c1ccc(-c2ccc(C3CNCCO3)nc2)cc1 (stereo not given)	2.36%
CCn1ncc2c1C(COCC1CC1)CN(c1ccc(C)nn1)C2 (stereo not given)	11.4%
Cc1cccc(CN2CCO[C@H]3[C@@H](OCc4ccncc4)CC[C@@H]32)n1	-85.4%
O=C(NC1CCC1)[C@@H]1C[C@@H]2CCN(CCc3ccccc3)C[C@H]2O1	-72.7%
O=C(c1ccco1)N1CC[C@@H]2O[C@@H](COCCN3CCCC3)CC[C@@H]21	-76.8%
COc1ccc(CN2C[C@@H]3OCCN(CCN4CCCC4)[C@@H]3C2)cc1	-82.4%
Clc1cccc(C[C@@H]2NCCC[C@@H]2Nc2ccccc2)c1	89.3%
N#Cc1ccc(N2CCCC3(CCN(c4cccnc4)CC3)C2)cc1	55.5%
O=S1(=O)c2ccccc2C2(CCN(Cc3ccccc3)C2)N1CC1CC1 (stereo not given)	16.3%
Cc1csc(NC(=O)c2cnc(C3CCCN3)cn2)n1 (stereo not given)	-41%
O=S(=O)(c1cccs1)N1CCCC2(COCCN(c3cccnc3)C2)C1 (stereo not given)	-78.5%
COc1cccc(CN2CCc3nc(C(=O)NCC(C)C)sc3CC2)c1	16.8%
Cc1noc(C)c1CN1Cc2ccnn2CC(C(=O)NCC2CC2)C1 (stereo not given)	-69.2%
COc1cc(N2C[C@H]3CN(Cc4ccccn4)C[C@H]3C2)ncn1	-96.3%
c1ccc2c(c1)N(CC1CCOC1)CC21CCN(c2cnccn2)CC1 (stereo not given)	-94.7%
Cc1ccc(CN2CCOC3(CCCN(c4cccc(F)c4)C3)C2)o1 (stereo not given)	-70%
O=C1CC[C@H]2[C@H](CCN2S(=O)(=O)C2CC2)N1CCN1CCCC1	-88.9%
CC(C)C[C@H](N)C(=O)N1CCSc2ccccc2C1	0.318%
c1cnc(N2CCC3(CC2)CN(CC2CC2)c2ccccc23)nc1	19.9%
CC(C)CS(=O)(=O)N1C[C@@H]2C[C@H](C(=O)N3CCOCC3)[C@H](C1)O2	-2.71%
